Biological target: T1, C-C chemokine receptor type 4 (Homo sapiens, UniProt P51679)
T1 sequence (P51679 whole entry): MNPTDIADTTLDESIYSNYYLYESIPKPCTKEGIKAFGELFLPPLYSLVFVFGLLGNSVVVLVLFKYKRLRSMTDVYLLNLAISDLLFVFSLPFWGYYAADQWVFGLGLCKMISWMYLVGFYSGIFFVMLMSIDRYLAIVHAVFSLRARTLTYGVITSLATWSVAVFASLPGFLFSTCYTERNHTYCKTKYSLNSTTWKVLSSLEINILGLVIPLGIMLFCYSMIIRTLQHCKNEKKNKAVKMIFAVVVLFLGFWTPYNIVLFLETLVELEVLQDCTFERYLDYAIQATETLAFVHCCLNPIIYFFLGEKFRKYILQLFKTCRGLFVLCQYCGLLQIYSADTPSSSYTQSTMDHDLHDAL
Assay: Inverse agonist activity at CCR4 in human HTLA cells assessed as depression of basal activity incubated for 20 mins by beta arrestin-recruitment mediated luciferase reporter gene assay in absence of CCL22
Procedure, shortened: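 Transfected HTLA β-arrestin2-TEV/tTA-luciferase cells expressing CCR4, in serum-free DMEM, treated with compound dilutions in HBSS/20 mM HEPES pH 7.4 without CCL22 agonist; luciferase luminescence read on day 4; basal signal depression plotted as concentration-response curves.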

IC50: 200 nM
Structure (SMILES): CCC(C)n1ncn(-c2ccc(N3CCN(c4ccc(OC[C@H]5CO[C@](Cn6cncn6)(c6ccc(Cl)cc6Cl)O5)cc4)CC3)cc2)c1=O (stereo partly specified) [Oriconazole]
